Data taken from ChEMBL document CHEMBL4049390, “Combination of amino acid/dipeptide with ligustrazine-betulinic acid as antitumor agents” (Eur J Med Chem, 2017).
pIC50: −log10 of the molar value.

What was measured:
[1] = test system: BGC-823; assay: Antiproliferative activity against human BGC823 cells after 72 hrs by MTT assay; format: functional, cell-based; conditions: BGC-823, 72 h
In short: (§1)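 MTT assay. Log-phase cells were seeded at 3×10^3 cells/well and left overnight, then exposed to serial dilutions of compound (DMSO solutions) for 72 h in RPMI 1640 with 10% heat-inactivated FBS at 37 °C, 5% CO2. MTT (5 mg/mL, 20 µL) was added for 4 h at 37 °C and the formazan dissolved in DMSO. A490 was read. % inhibition = (1 − sample OD/control OD)×100; IC50 is the 50% growth-inhibition concentration. Triplicates, n = 3 independent experiments.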

[2] = Therapeutic index, ratio of IC50 for MDCK cells to IC50 for human BGC823 cells
In short: (§2)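 Ratios were calculated from MTT IC50 values (72 h exposure, A490 read-out, n = 3). Potency index = cisplatin IC50 / compound IC50. Therapeutic index = MDCK IC50 / tumour-line IC50.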

[3] = test system: HeLa; assay: Antiproliferative activity against human HeLa cells after 72 hrs by MTT assay; format: functional, cell-based; in short: as §1
[4] = test system: HT-29; assay: Antiproliferative activity against human HT-29 cells after 72 hrs by MTT assay; format: functional, cell-based; conditions: HT-29, 72 h; in short: as §1
[5] = Therapeutic index, ratio of IC50 for MDCK cells to IC50 for human HT-29 cells; in short: as §2
[6] = test system: A549; assay: Antiproliferative activity against human A549 cells after 72 hrs by MTT assay; format: functional, cell-based; conditions: A549, 72 h; in short: as §1
[7] = Therapeutic index, ratio of IC50 for MDCK cells to IC50 for human A549 cells; in short: as §2
[8] = test system: HepG2; assay: Antiproliferative activity against human HepG2 cells after 72 hrs by MTT assay; format: functional, cell-based; conditions: HepG2, 72 h; in short: as §1
[9] = test system: HeLa; assay: Therapeutic index, ratio of IC50 for MDCK cells to IC50 for human HeLa cells; in short: as §2
[10] = Therapeutic index, ratio of IC50 for MDCK cells to IC50 for human HepG2 cells; in short: as §2
[11] = test system: MDCK; assay: Antiproliferative activity against MDCK cells after 72 hrs by MTT assay; format: cell-based; conditions: Canis lupus familiaris; in short: as §1

SMILES | pIC50 [1] | Ratio IC50 [2] | pIC50 [3] | pIC50 [4] | Ratio IC50 [5] | pIC50 [6] | Ratio IC50 [7] | pIC50 [8] | Ratio IC50 [9] | Ratio IC50 [10] | pIC50 [11]
C=C(C)[C@@H]1CC[C@]2(C(=O)OCc3nc(C)c(C)nc3C)CC[C@]3(C)[C@H](CC[C@@H]4[C@@]5(C)CC[C@H](OC(=O)[C@@H](N)CCCCN)C(C)(C)[C@@H]5CC[C@]43C)[C@@H]12 | 5.67 | >10 | 5.58 | 5.58 | >10 | 5.90 | >10 | 5.62 | >10 | >10 | < 4.40
C=C(C)[C@@H]1CC[C@]2(C(=O)OCc3nc(C)c(C)nc3C)CC[C@]3(C)[C@H](CC[C@@H]4[C@@]5(C)CC[C@H](OC(=O)[C@H](C)NC(=O)CN)C(C)(C)[C@@H]5CC[C@]43C)[C@@H]12 | 5.83 | >10 | 5.25 | 5.36 | >10 | 5.61 | >10 | 5.66 | >10 | >10 | < 4.40
C=C(C)[C@@H]1CC[C@]2(C(=O)OCc3nc(C)c(C)nc3C)CC[C@]3(C)[C@H](CC[C@@H]4[C@@]5(C)CC[C@H](OC(=O)[C@H](C)NC(=O)[C@@H]6CCCN6)C(C)(C)[C@@H]5CC[C@]43C)[C@@H]12 | 5.60 | >10 | 5.63 | 5.45 | >10 | 5.39 | >10 | 5.47 | >10 | >10 | < 4.40
C=C(C)[C@@H]1CC[C@]2(C(=O)OCc3nc(C)c(C)nc3C)CC[C@]3(C)[C@H](CC[C@@H]4[C@@]5(C)CC[C@H](OC(=O)CNC(=O)CNC)C(C)(C)[C@@H]5CC[C@]43C)[C@@H]12 | 5.68 | – | 5.13 | 5.47 | – | 5.52 | – | 5.28 | – | – | 4.69
C=C(C)[C@@H]1CC[C@]2(C(=O)OCc3nc(C)c(C)nc3C)CC[C@]3(C)[C@H](CC[C@@H]4[C@@]5(C)CC[C@H](OC(=O)[C@@H](N)[C@@H](C)O)C(C)(C)[C@@H]5CC[C@]43C)[C@@H]12 | 5.15 | – | 5.08 | 5.18 | – | 5.38 | – | 5.44 | – | – | < 4.40
C=C(C)[C@@H]1CC[C@]2(C(=O)OCc3nc(C)c(C)nc3C)CC[C@]3(C)[C@H](CC[C@@H]4[C@@]5(C)CC[C@H](OC(=O)[C@@H](N)Cc6c[nH]c7ccccc67)C(C)(C)[C@@H]5CC[C@]43C)[C@@H]12 | < 4.70 | – | < 4.70 | 5.13 | – | < 4.70 | – | < 4.40 | – | – | < 4.40
C=C(C)[C@@H]1CC[C@]2(C(=O)OCc3nc(C)c(C)nc3C)CC[C@]3(C)[C@H](CC[C@@H]4[C@@]5(C)CC[C@H](OC(=O)CNC)C(C)(C)[C@@H]5CC[C@]43C)[C@@H]12 | 5.40 | – | 5.40 | 5.96 | – | 5.52 | – | 5.35 | – | – | 5.04
